# KCNK9 block: inhibitors of human KCNK9 two-pore domain potassium channel | Q9NPC2 | 1.2% of 310,000 active | AID 488922 | HEK293 KCNK9, FluxOR thallium flux fluorescence; active compounds read low | B-score at 10 µM;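 active means ratio B-score over 3 SD below the library mean, with starting fluorescence within 5 SD of its mean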;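 further: negative B-score means less thallium flux so channel inhibition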
# KCNQ1 pot: human KCNQ1 channel potentiation or activation | 0.35% of 310,000 active | AID 2648 | CHO-K1 KCNQ1, thallium flux FluxOR fluorescence; active compounds read high | P51787 | B-score at 10 µM;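 active means fluorescence ratio B-score, a plate-corrected score, at least three library SD, with initial intensity B-score within 5 SD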
#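 Test system: CHO-K1 cells stably expressing KCNQ1 / Medium: assay buffer / Also added: depolarizing K+/Tl+ stimulus, K2SO4 and Tl2SO4 each 12.5 mM in 5x stock / Incubation: 90 min dye loading and 20 min compound exposure, both at room temperature / Signal: thallium influx via FluxOR fluorescence, kinetic imaging / Evaluation: B score of baseline-normalized fluorescence ratio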
# KCC2 mod: modulators of human KCC2 chloride dependent transport | 2.2% of 190,000 active | KCC2 cells, thallium flux FluoZin-2 fluorescence | AID 1456 | B-score of Tl+ flux slope (higher = more flux/activation; lower = inhibition) at 10 µM | Q9H2X9;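 active means thallium flux slope and its plate-corrected score both differing from the plate sample mean at a set confidence after two filtering rounds, in either direction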;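 further: slope of fluorescence scaled to starting intensity during 10 to 20 s after thallium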
# KCNQ1 inh: inhibitors of human KCNQ1 potassium channel. P51787. CHO-K1 KCNQ1, FluxOR thallium flux fluorescence; active compounds read high. B-score at 10 µM. 1.3% of 310,000 active. AID 2642;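 active means compounds whose thallium flux B-score, printed positive for inhibition, exceeds three library SD while starting fluorescence stays within three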;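 further: channel opened by potassium depolarization with thallium stimulus after 20 min compound exposure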
# KCNK3 block: human KCNK3 channel inhibition, primary screen; O14649; CHO-KCNK3 thallium flux, FluxOR fluorescence; active compounds read low; B-score at 10 µM; 0.84% of 340,000 active; AID 602410;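 active means B-score under library mean minus 4 SD, starting fluorescence ratio at most library mean plus 5 SD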;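 further: more negative B-score means stronger inhibition of thallium flux through KCNK3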
# hERG protect: hERG (human) protection from proarrhythmic block. Q12809. CHO-hERG, FluxOR thallium flux, dofetilide IC70 present. activation (rescue from dofetilide block), less the hit threshold, % at 10 µM. 0.51% of 310,000 active;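 active means activation above the mean of controls blocked by dofetilide plus 5 SD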;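 further: thallium influx through hERG after potassium depolarization seen as dye fluorescence rise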
# Target sequence (Q12809 whole entry, looked up): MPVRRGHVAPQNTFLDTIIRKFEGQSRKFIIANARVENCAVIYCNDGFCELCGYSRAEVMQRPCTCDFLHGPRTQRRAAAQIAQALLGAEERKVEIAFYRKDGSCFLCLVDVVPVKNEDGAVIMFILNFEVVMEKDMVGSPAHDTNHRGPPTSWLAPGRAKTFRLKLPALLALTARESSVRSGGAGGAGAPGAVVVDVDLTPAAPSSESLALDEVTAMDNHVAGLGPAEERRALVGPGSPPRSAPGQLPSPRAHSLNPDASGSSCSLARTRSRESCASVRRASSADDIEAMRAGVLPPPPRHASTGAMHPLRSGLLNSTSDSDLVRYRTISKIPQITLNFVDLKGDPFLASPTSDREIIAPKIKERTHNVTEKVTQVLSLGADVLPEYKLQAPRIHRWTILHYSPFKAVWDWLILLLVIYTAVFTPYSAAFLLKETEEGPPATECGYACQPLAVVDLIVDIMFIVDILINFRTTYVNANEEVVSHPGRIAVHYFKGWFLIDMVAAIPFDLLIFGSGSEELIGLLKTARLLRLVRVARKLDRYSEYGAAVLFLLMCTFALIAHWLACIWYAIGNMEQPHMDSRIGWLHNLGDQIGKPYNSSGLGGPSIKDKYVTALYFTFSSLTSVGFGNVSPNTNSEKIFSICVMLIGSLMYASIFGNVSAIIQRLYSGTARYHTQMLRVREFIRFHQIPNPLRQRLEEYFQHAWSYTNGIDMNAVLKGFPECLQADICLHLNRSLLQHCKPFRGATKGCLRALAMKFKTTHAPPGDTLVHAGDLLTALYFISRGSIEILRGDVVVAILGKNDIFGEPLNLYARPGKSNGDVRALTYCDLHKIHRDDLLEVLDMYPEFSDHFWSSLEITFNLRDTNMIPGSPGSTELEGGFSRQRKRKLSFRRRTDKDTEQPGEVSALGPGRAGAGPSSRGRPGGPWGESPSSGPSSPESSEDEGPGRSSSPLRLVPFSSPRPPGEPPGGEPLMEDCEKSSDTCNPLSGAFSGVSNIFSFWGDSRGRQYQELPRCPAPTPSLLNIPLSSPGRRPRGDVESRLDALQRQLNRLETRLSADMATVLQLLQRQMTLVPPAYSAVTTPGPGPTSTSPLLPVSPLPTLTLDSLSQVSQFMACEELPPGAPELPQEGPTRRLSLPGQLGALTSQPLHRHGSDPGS
# KCC2 secondary: KCC2 (human) modulation, secondary assay; shares compounds with KCC2 mod; HEK293-KCC2, thallium flux, FluoZin2 fluorescence; active compounds read high; normalised thallium flux (F/F0 slope) at 10 µM; 15% of 3,700 active; AID 1713;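 active means thallium flux slope above the same plate's solvent-only control mean plus 3 SD; inconclusive means the two replicate wells disagree; inactive means no significant difference from solvent-only control wells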
# KCC2 bumet counter: bumetanide-insensitive thallium flux in KCC2 cells with ouabain, counter-screen. shares compounds with KCC2 mod. HEK293-KCC2 + bumetanide/ouabain, thallium flux FluoZin2; active compounds read high. normalized thallium flux at 10 µM. 49% of 3,700 active;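 active means thallium entry rate above the same plate's blocked-transporter control wells by more than 3 SD; inconclusive means the two repeat wells disagree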;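 further: raw slope of fluorescence over initial fluorescence between 10 and 20 s after thallium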
# KCC2 secondary2: confirmation of human KCC2 transport modulators; shares compounds with KCC2 mod; HEK293-KCC2, thallium flux FluoZin2 fluorescence; actives lie on both sides; F/F0 rise rate, 10–20 s post-thallium; normalized thallium flux at 10 µM; 23% of 3,700 active;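 active means thallium flux slope more than 3 SD above or below the plate's solvent-only control mean, mostly below; inconclusive means the two repeat wells disagreed; inactive means no significant shift from solvent-only controls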
# HEK293 Tl flux: parental HEK flux effect, counter-screen; 46% of 3,700 active; thallium flux rate (normalised fluorescence) at 10 µM; shares compounds with KCC2 mod; AID 1716; HEK293 parental cells, thallium flux FluoZin2, ouabain; baseline-ratio fluorescence slope, 10–20 s after thallium;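 active means thallium flux rate significantly above the same plate's solvent-only control wells, beyond their mean plus 3 SD; inconclusive means the two replicate wells gave conflicting results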
# KCC2 retest ouab: KCC2 (human) modulation, ouabain retest; shares compounds with KCC2 mod; HEK293-KCC2, thallium flux FluoZin2 fluorescence; bidirectional: low = inhibitor, high = activator; raw Tl+ flux slope (below DMSO = inhibition, above = activation) at 10 µM; 48% of 3,700 active; AID 1717;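 active means thallium flux slope beyond 3 SD from same-plate DMSO control mean in most replicates, usually higher, sometimes lower; inconclusive means repeat tests gave conflicting results; inactive means no significant difference from controls in most replicates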;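 further: slope of initial-normalized fluorescence between seconds 10 and 20 after thallium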
# HEK counter2: counter-screen for KCC2 modulators: effect in parental HEK293 cells; shares compounds with KCC2 mod; thallium flux slope at 10 µM; 33% of 3,700 active; thallium flux FluoZin-2 fluorescence slope;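 active means thallium flux slope above the same plate's solvent-control mean plus 3 SD in both duplicate wells; inconclusive means duplicate wells that disagreed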;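 further: run without ouabain in cells lacking the KCC2 cotransporter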
# A number is an active result; . = inactive; ? = inconclusive; / = no result shown. In the library only some 4.1% were active in any assay of this set; here they are far more common.
SMILES,KCNK9 block,KCNQ1 pot,KCC2 mod,KCNQ1 inh,KCNK3 block,hERG protect,KCC2 secondary,KCC2 bumet counter,KCC2 secondary2,HEK293 Tl flux,KCC2 retest ouab,HEK counter2
COc1ccc(N2CCN(C(CNS(=O)(=O)c3ccccc3)c3ccccc3)CC2)cc1 (stereo not drawn),.,.,/,.,.,.,/,/,/,/,/,/
COC(=O)c1sccc1NC(=O)c1ccccc1,.,.,.,.,.,.,/,/,/,/,/,/
CC(C)N(C(C)C)S(=O)(=O)c1ccc(Cl)nc1,.,.,.,.,.,.,/,/,/,/,/,/
CCOc1ccc(NS(=O)(=O)c2ccc(NS(=O)(=O)c3ccccc3)cc2)cc1,.,.,/,.,.,.,.,.,.,.,?,.
CCN(C[C@H]1N[C@@](CC)(C(=O)OC)[C@H]2C(=O)N(C)C(=O)[C@@H]12)C(=O)c1ccccc1,/,/,/,/,.,/,/,/,/,/,/,/
Cc1c(Cl)cccc1N=c1c([N+](=O)[O-])nn(-c2ccccc2)n1O,.,.,6,.,.,.,.,.,.,.,.,.
CCn1c(CNC(=O)c2ccc(F)cc2)cc2ccccc21,.,.,/,.,.,.,/,/,/,/,/,/
COc1ccc(Cl)cc1NC(=O)CC(C)=O,.,.,7.33,.,.,.,?,?,.,.,.,.
C(=N\NC1=Nc2cccc3cccc1c23)/c1ccccn1,.,.,-4.38,.,.,.,?,.,.,.,0.016,.
CCCn1c(N)c(C(=O)CSc2nnc(C3CC3)n2Cc2ccccc2)c(=O)n(C)c1=O,/,/,/,/,.,/,/,/,/,/,/,/
O=C(NCCCCc1ccccc1)C1CC(c2ccccc2C(F)(F)F)=NO1 (stereo not drawn),.,.,-4.2,.,.,.,.,.,0.023,.,0.016,.
COc1ccc(OC)c2sc(NC(=O)c3ccc(Cl)s3)nc12,.,.,/,.,.,.,/,/,/,/,/,/
O=C(/C=C/c1cn(CC(O)CN2CCCCC2)c2ccccc12)c1cccs1 (stereo not drawn),.,.,4.6,7,.,.,.,.,0.024,.,0.016,.
N#Cc1nc(Cc2cccc3ccccc23)oc1NCc1ccc(F)cc1,.,.,.,.,.,.,/,/,/,/,/,/
Cc1ccc(/C=C/C(=O)C2C(=O)c3ccccc3C2=O)cc1,.,20,/,.,.,25,.,0.067,0.063,0.092,0.072,0.054
Cc1ccc(CNC(=O)NC23CC4CC(CC(C4)C2)C3)cc1,.,.,.,.,.,.,/,/,/,/,/,/
COc1ccc(-c2nc(=S)c3ccc4ccccc4c3[nH]2)cc1,.,77,79,.,.,63,0.022,0.11,0.048,0.086,0.08,0.04
O=C(OCCN1CCN(c2ncc(C(F)(F)F)cc2Cl)CC1)c1ccc(F)cc1,.,.,/,.,.,.,/,/,/,/,/,/
O=C(NNC1=Nc2ccccc2SC1)c1ccc(Cl)cc1,.,.,5.5,.,.,.,.,0.011,.,0.0097,.,?
